M1 ag parental: nonselective activator or artifact in parental CHO-K1 cells | Fluo-8 calcium fluorescence; scaled to maximal ATP response, vehicle zero | activation, % at 3 µM | 360,000 compounds, 0.48% hits | AID 602248; in the data active = activation above about 15%;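 also: untransfected CHO-K1 host cells lacking M1 receptor as counterscreen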
OX1R antag-1: antagonists of human orexin 1 receptor (OX1R); O43613; 330,000 compounds, 1.8% hits; inhibition, % at 6.6 µM; OX1R-expressing cells, FRET antagonist read-out; in the data active = inhibition mostly above about 38%, no sharp cut-off; inactive = mostly below about 40%;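 also: 0% = agonist challenge alone and 100% = reference antagonist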
Target sequence (O43613 whole entry, looked up): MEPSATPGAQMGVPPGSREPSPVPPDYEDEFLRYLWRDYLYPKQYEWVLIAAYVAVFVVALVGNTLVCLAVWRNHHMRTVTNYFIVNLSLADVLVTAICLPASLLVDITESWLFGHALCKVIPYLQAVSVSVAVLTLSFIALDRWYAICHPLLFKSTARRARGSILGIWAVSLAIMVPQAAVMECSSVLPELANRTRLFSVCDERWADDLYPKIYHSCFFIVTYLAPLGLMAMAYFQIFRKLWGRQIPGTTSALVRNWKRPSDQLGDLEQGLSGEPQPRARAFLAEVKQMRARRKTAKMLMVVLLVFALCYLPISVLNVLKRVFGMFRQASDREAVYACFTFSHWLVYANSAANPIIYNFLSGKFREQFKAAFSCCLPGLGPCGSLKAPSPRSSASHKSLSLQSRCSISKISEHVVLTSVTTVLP
CHO-K1 Ca antag: nonselective inhibitor or artifact in parental CHO-K1 cells. ATP-induced calcium, Fluo-8 fluorescence. inhibition, % at 3 µM. 360,000 compounds, 0.6% hits. AID 602250;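 active = inhibition above a per-plate cutoff, the plate's mean sample inhibition plus 3 SD, cut at about 24% in these data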;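 also: 0% = DMSO plus EC80 ATP and 100% = DMSO alone without ATP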
CHO parental Ca: counter-screen for OX1R antagonists: effect in parental CHO cells; parental CHO-K1, ATP-induced calcium, Fluo-8 fluorescence; inhibition, % at 5.6 µM; 330,000 compounds, 0.63% hits; AID 463079;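 active = inhibition above that plate's mean sample inhibition plus 3 SD, cut at about 26% in these data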;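 also: 0% = ATP-challenged DMSO wells and 100% = DMSO wells without ATP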
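Material – parental CHO cells · Reagent – ATP stimulus · Compound – single nominal dose of 5.6 µM per compound · Detection – Fluo-8 fluorescence · Read-out basis – percent inhibition of calcium signal · Controls – ATP-challenged DMSO wells low, unchallenged DMSO wells high · Repeats – no replicates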
OX1R antag-2: antagonists of human orexin 1 receptor; O43613; CHO/OX1R cells, Fluo-8 calcium fluorescence, orexin A; inhibition, % at 5 µM; 330,000 compounds, 0.43% hits;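 active = inhibition above its plate's threshold, mean inhibition of all tested compounds on the plate plus 3 SD, cut at about 37% in these data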;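 also: 0% = orexin A challenge wells and 100% = SB-334867-A antagonist wells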
M1 PAM parental: nonselective activator or artifact in parental CHO-K1 calcium assay; activation, % at 3 µM; 360,000 compounds, 0.02% hits; ATP EC20, Fluo-8 calcium fluorescence; 0% at ATP EC20, 100% at ATP max;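 active = activation above the run cutoff, the mean activation of all test compounds plus 3 SD, cut at about 40% in these data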;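 also: peak over basal fluorescence ratio in a 140 s read after ATP addition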
OX1R HTRF conf: OX1R (human) antagonism, HTRF confirmed; 1,800 compounds, 49% hits; shares compounds with OX1R antag-1; OX1R-expressing cells, HTRF antagonist assay; inhibition, % at 6.6 µM; in the data active = inhibition above about 55%;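 also: CHO cells expressing OX1R stimulated with orexin A at about EC80; 0% = agonist challenge alone and 100% = reference antagonist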
CHO-K1 HTRF: counter-screen for OX1R antagonists: effect in parental CHO-K1 cells | 1,800 compounds, 48% hits | inhibition, % at 6.6 µM | HTRF counterscreen | shares compounds with OX1R antag-1; in the data active = inhibition above about 17%;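 also: 0% = agonist challenge with vehicle and 100% = vehicle alone without agonist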
The depositor's hits bear a star; . = not tested or not shown. An excerpt weighted towards active compounds, which were near 2.9% of everything screened.

SMILES	M1 ag parental	OX1R antag-1	CHO-K1 Ca antag	CHO parental Ca	OX1R antag-2	M1 PAM parental	OX1R HTRF conf	CHO-K1 HTRF
CC1CCC(C(C)C)C(OC(=O)C[n+]2cc(-c3ccc(Cl)cc3)n3c2CCC3)C1 (stereo not drawn)	1	102*	-3	-6	-24	10	19	4
CCOC(=O)C1CCN(C2=C(NS(=O)(=O)c3ccc(Cl)cc3)C(=O)c3ccccc3C2=O)CC1	1	114*	-4	-21	11	11	119*	42*
Cc1ccc(S(=O)(=O)NCC(=O)OCc2nnc(-c3ccccc3)o2)cc1	1	28	3	-6	-16	5	.	.
O=C(Cc1c(F)cccc1Cl)N1CCN(S(=O)(=O)c2cccc(F)c2)CC1	0	24	4	-11	-13	-6	.	.
CC1(C)CCCC2=C1CC1C(=O)N(N)C(=O)C1C2 (stereo not drawn)	2	6	-23	-14	2	27	.	.
Cc1c(C(=O)N2CCNCC2)oc2ccccc12	0	.	-13	.	.	-3	.	.
CC(=O)Cn1nnc2sc3c(c2c1=O)CCC(C(C)(C)C)C3 (stereo not drawn)	-1	8	2	-21	-25	-8	.	.
CC(C)CNC(=O)c1ccccc1C(=O)NC1(C(=O)NCC(C)C)CCCC1	1	.	-12	.	.	11	.	.
Cc1cc(NC(=O)NC(C)(C(F)(F)F)C(F)(F)F)no1	1	6	-4	-5	-8	5	.	.
O=C1CN(S(=O)(=O)c2ccc([N+](=O)[O-])cc2)CC(=O)N1	1	77*	-16	-8	-7	11	40	66*
CCOC(=O)/C(C#N)=C\C=C1C=CN(C)C=C1	5	100*	6	6	3	5	51	62*
O=C(NC1CCCCC1)c1sc(=S)n2c1[nH]c(=O)c1ccccc12	2	82*	-8	-3	-17	16	56*	10
CCN(CC(=O)Nc1ccccc1C(F)(F)F)C(=O)CCc1nc2ccccc2c(=O)[nH]1	0	82*	2	-9	13	-19	46	-1
O=C(NCCNC(=O)c1cc(OCC(F)(F)F)ccc1OCC(F)(F)F)Nc1cccc(C(F)(F)F)c1	5	1	9	7	-17	10	.	.
CC(=O)NNC(=O)c1cc2c3ccccc3n(C)c2s1	0	36	-14	-5	1	16	.	.
CC(NC(=O)COC(=O)c1ccc(Br)o1)c1ccccc1 (stereo not drawn)	0	.	-11	.	.	-15	.	.
Cn1cc(/C=N\O)nc2c(=O)n(-c3ccccc3)c(=O)nc1-2	0	78*	-15	-7	-2	5	68*	89*
CC(=O)Nc1c2c3c(cccc3n(C)c1=O)C(=O)c1ccccc1-2	0	154*	1	-4	-15	17	43	65*
CC(=O)N1CCc2cc(N=NC3=C(O)CCCC3=O)ccc21	12	152*	-11	-3	-7	17	74*	82*
CCN1CCN(CCC2Oc3cc([N+](=O)[O-])ccc3NC2=O)CC1 (stereo not drawn)	1	78*	-18	2	-10	-1	44	25*
COc1ccc(CNc2nc(-c3ccccc3)nc3ccccc23)cc1OC	3	85*	-16	-14	12	16	68*	6
CC(C)Cn1c(N)c(C(=O)COC(=O)CCNS(=O)(=O)c2ccccc2)c(=O)n(C)c1=O	15	99*	-2	-3	-10	1	22	2
COC(=O)c1nn(-c2ccc(OC)cc2)c(=O)c2c(N)sc(C)c12	0	83*	9	-12	-19	-6	43	43*
COCCNC(=O)C1CCCN(S(=O)(=O)c2c(C)noc2/C=C/c2cccs2)C1 (stereo not drawn)	3	9	-13	-12	-25	0	.	.

High-throughput results (PubChem)
